Source: PubChem
E-selectin induc = E-selectin induction on HUVECs | P16581 | HUVEC E-selectin immunofluorescence imaging; normalized: neutral wells 0, TNF-alpha wells 100 | activation, % at 7.58 µM | 0.37% of 260,000 active;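 active = mean E-selectin-positive cell signal at least 10% of the positive control, reached in at least 60% of replicates, without over 20% cell loss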
Target sequence (P16581 whole entry, looked up): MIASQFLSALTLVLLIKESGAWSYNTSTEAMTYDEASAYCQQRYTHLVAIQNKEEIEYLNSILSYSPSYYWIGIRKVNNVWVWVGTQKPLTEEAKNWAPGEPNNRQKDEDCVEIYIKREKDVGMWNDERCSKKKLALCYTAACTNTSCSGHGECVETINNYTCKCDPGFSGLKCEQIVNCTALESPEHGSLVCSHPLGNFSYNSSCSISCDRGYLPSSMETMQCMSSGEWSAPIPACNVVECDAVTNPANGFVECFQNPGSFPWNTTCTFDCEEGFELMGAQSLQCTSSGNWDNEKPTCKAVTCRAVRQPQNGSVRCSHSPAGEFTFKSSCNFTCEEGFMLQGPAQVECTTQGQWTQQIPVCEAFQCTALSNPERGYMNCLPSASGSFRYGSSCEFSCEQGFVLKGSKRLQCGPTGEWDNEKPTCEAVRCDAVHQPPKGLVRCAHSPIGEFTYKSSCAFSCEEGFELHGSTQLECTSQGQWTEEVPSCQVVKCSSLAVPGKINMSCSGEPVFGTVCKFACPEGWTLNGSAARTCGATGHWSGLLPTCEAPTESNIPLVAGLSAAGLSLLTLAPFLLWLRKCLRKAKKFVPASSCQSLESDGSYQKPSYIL
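System: HUVEC, human umbilical vein endothelial cells; quantity: 3,000 cells/well; buffer or medium: EGM-2 medium, gelatin-coated wells; dosing: single-point compound dose; detection: immunofluorescence imaging; evaluation: % PE-positive cells; benchmarks: TNF-alpha, DMSO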
CFTR F508del cor = CFTR F508del correction in bronchial cells; CFBE cells, YFP halide quenching; stimulated with forskolin plus potentiator P3; % fluorescence drop versus neutral controls; activity (quench increase), % at 7.58 µM; 0.36% of 350,000 active; AID 720511;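 active = mean added fluorescence quench of at least 8% versus neutral control, with both replicates also reaching 8%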;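 also: cells transiently co-express mutant CFTR-F508del with the halide-sensitive YFP; corrector assay measuring rescue of mutant channel to the surface after 24 h compound exposure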
Xi reactivation = reactivates the inactive X chromosome in mouse fibroblasts. XiGFP mouse fibroblasts, % GFP-positive cells imaging, 3 d; cells co-treated with 5-aza-dC sensitizer; scaled so ellipticine positive control = 100%. activation, % at 7.58 µM. 0.055% of 360,000 active. AID 743238;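 active = mean normalized replicate activation at least 10% and every replicate at or above 10%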;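 also: 0% = median of on-plate neutral control wells and 100% = ellipticine 6 µM median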
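System: 68-5-11 XiGFP fibroblast line; Timing: 3 days compound exposure; Compound dosing: one concentration, pinned; Benchmarks: positive control ellipticine, 6 µM final; Buffer or medium: DMEM containing 5-aza-dC.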
An asterisk follows results filed as active. This is a sample that favours compounds with a hit; in the whole collection about 0.61% have one here.

COc1ccc(Cl)cc1Nc1nc(-c2sc(NC(=O)C(C)(C)C)nc2C)cs1 was read as E-selectin induc 0, CFTR F508del cor 8.7* and Xi reactivation 0.
Cc1noc(C)c1NC(=O)N(C)C[C@@H]1OCCCC[C@H](C)Oc2ccc(NC(=O)CCC(F)(F)F)cc2C(=O)N([C@H](C)CO)C[C@@H]1C was read as E-selectin induc 0, CFTR F508del cor 0 and Xi reactivation -1.
Cc1ccc(S(=O)(=O)N(C)C[C@@H]2Oc3ccc(NS(=O)(=O)c4c(C)noc4C)cc3C(=O)N([C@H](C)CO)C[C@@H]2C)cc1 was read as E-selectin induc 0, CFTR F508del cor -1 and Xi reactivation 0.
`COc1ccc(CNc2ncnc3c2[nH]c2cc(OC)c(OC)cc23)cc1` gave E-selectin induc 67*, CFTR F508del cor 0 and Xi reactivation 0.
CCOC(=O)c1[nH]c(C)c(C(=O)OCC(=O)NCc2ccc(Cl)cc2)c1C was read as CFTR F508del cor -4 and Xi reactivation 0.
For COCC#Cc1ccc([C@H]2[C@@H](CO)N3C(=O)CN(C(=O)C4CC4)C[C@@H]23)cc1 the results were E-selectin induc 0, CFTR F508del cor 0 and Xi reactivation 0.
For Cc1ccccc1NC(=O)Nc1ccc2c(c1)C(=O)N(C)[C@@H]1CC[C@@H](CC(=O)NCC3CC3)O[C@@H]1CO2 the results were E-selectin induc 0, CFTR F508del cor -1 and Xi reactivation 0.
`Cc1ccc(N2C(=O)c3cccc4c(N)ccc(c34)C2=O)c2cccnc12` gave CFTR F508del cor -4 and Xi reactivation 116*.
For C[C@@H]1CN([C@H](C)CO)C(=O)c2cccc(NS(=O)(=O)c3ccc(Cl)cc3)c2O[C@H]1CN(C)S(=O)(=O)c1cn(C)cn1 the results were E-selectin induc -1, CFTR F508del cor 1 and Xi reactivation 1.
For CCN1C(=O)c2cccc3c(N)ccc(c23)C1=O the results were E-selectin induc 0, CFTR F508del cor 19* and Xi reactivation 2.
`COc1ccc2c3c([nH]c2c1)[C@H](CO)N(Cc1ccc(F)cc1)CC31CN(C(=O)NC(C)C)C1` gave Xi reactivation 0.
C[C@@H]1CN([C@@H](C)CO)C(=O)c2cc(NC(=O)Cn3cnnn3)ccc2O[C@H]1CN(C)Cc1ccc(Oc2ccccc2)cc1 was read as E-selectin induc 48*, CFTR F508del cor -2 and Xi reactivation 0.
Screening O=C(Cc1ccc(Cl)cc1)OCC(=O)c1ccc[nH]1 returned E-selectin induc -1, CFTR F508del cor 23* and Xi reactivation -1.
OC[C@@H]1[C@@H](c2ccc(C#CC3(O)CCCC3)cc2)[C@H]2CN(Cc3ccccc3F)CCCCN12 was read as E-selectin induc 0, CFTR F508del cor 8.4* and Xi reactivation 0.
For C/C=C/c1ccc(C2[C@H]3CNC[C@@H]2N3Cc2ccc(OC)cc2)cc1 (some centres undefined) the results were E-selectin induc 0, CFTR F508del cor 2 and Xi reactivation 0.
For COc1ccccc1N1CC(C(=O)Nc2ccc(S(=O)(=O)N3CCCC3)cc2)CC1=O (centres undefined) the results were E-selectin induc 0, CFTR F508del cor 9.6* and Xi reactivation 0.
`O=C(N/N=C/c1cc(Br)c(O)c(Br)c1O)c1ccc2c(c1)OCCO2` gave E-selectin induc 0, CFTR F508del cor -1 and Xi reactivation 0.
`COc1ccc(Cc2noc(CN(C)CCc3ccccc3)n2)cc1OC` gave CFTR F508del cor 0 and Xi reactivation 0.
For CC(C)Nc1nc(Nc2ccc(C#N)cc2)c2sccc2n1 the results were E-selectin induc 0, CFTR F508del cor 8.1* and Xi reactivation 0.
`COc1cccc2cc(C(=O)NCCN3CCOCC3)c(=O)oc12` gave E-selectin induc 0, CFTR F508del cor 9.6* and Xi reactivation 0.
For COc1ccc(CN(C)C[C@H]2Oc3ccc(NC(=O)Nc4ccc(F)cc4)cc3CC(=O)N([C@H](C)CO)C[C@@H]2C)cc1 the results were E-selectin induc 12, CFTR F508del cor 0 and Xi reactivation 0.
Screening CC(=O)N(C1=C(Cl)C(=O)c2ccccc2C1=O)C1CCCCC1 returned E-selectin induc 36*, CFTR F508del cor -6 and Xi reactivation 4.
Screening O=C(Cc1n[nH]c(=O)c2ccccc12)OCC(=O)c1ccc(F)cc1 returned E-selectin induc -4, CFTR F508del cor 1 and Xi reactivation 0.
`Cc1noc(C)c1NC(=O)NCC[C@@H]1CC[C@@H](NC(=O)Nc2cccc(F)c2)[C@H](CO)O1` gave E-selectin induc 0, CFTR F508del cor -1 and Xi reactivation 0.
Screening CO[C@@H]1CN(C)C(=O)c2ccc(NC(=O)Nc3ccc(F)cc3)cc2OC[C@@H](C)N(C(=O)c2ccc(F)cc2)C[C@H]1C returned E-selectin induc 44*, CFTR F508del cor 2 and Xi reactivation 0.
Screening CCN(C(=O)COC(=O)/C=C/c1ccc2c(c1)OCO2)c1c(N)n(Cc2ccccc2)c(=O)[nH]c1=O returned CFTR F508del cor 0 and Xi reactivation 1.
For CCCC#Cc1ccc2c(c1)O[C@H](CN(C)CC1CCOCC1)[C@@H](C)CN([C@H](C)CO)S2(=O)=O the results were E-selectin induc 0, CFTR F508del cor -1 and Xi reactivation 0.
For O=C(C1=COCCO1)N(Cc1nnc(-c2ccc(Cl)cc2)o1)C1CC1 the results were CFTR F508del cor -1 and Xi reactivation 0.
`CC(C)NC(=O)N(C)C[C@H]1Oc2ccc(NC(=O)Nc3ccc4c(c3)OCO4)cc2C(=O)N([C@@H](C)CO)C[C@@H]1C` gave E-selectin induc -3, CFTR F508del cor -2 and Xi reactivation 0.
For CC1=CC2=NC(=O)CC(C)(C(=O)N(CC(=O)NC3CCCC3)Cc3ccccc3)N2C=C1 (centres undefined) the results were E-selectin induc 41*, CFTR F508del cor -3 and Xi reactivation 0.
Screening Cc1ccc(S(=O)(=O)Nc2ccc3c(c2)C(=O)N([C@H](C)CO)C[C@@H](C)[C@H](CN(C)C(=O)NC2CCCCC2)O3)cc1 returned E-selectin induc 5, CFTR F508del cor 0 and Xi reactivation -1.
Screening COC(=O)c1ccc([C@H]2C=C(C(=O)N3CCN(Cc4ccc5c(c4)OCO5)CC3)O[C@@H](OCc3ccc(CO)cc3)C2)cc1 returned CFTR F508del cor 2.
For CN1C(=O)c2cc(NC(=O)C3CCOCC3)ccc2OC[C@@H]2O[C@H](CC(=O)O)CC[C@H]21 the results were E-selectin induc 0, CFTR F508del cor 5 and Xi reactivation 0.
For CCOC(=O)[C@]12CCCC=C1N(CCC1=CCCCC1)C(=O)[C@H](CC(=O)NCCc1ccccc1OC)C2 the results were E-selectin induc 0, CFTR F508del cor 1 and Xi reactivation 0.
Screening CCC(C)Sc1nc2c(cnn2-c2ccc(C)c(C)c2)c(=O)[nH]1 (centres undefined) returned E-selectin induc -1, CFTR F508del cor 0 and Xi reactivation 0.
